Results reported in ChEMBL document CHEMBL1275486, “Kinetic characterization of VIM-7, a divergent member of the VIM metallo-beta-lactamase family” (Antimicrob Agents Chemother, 2008).

Legend:
Conditions in all cases: 07-406
[1] = test system: C[C@@H](O)[C@H]1C(=O)N2C(C(=O)O)=C(SCCNC=N)C[C@H]12; test: (§1) Ratio of Kcat to Km for Pseudomonas aeruginosa beta-lactamase VIM-7 by spectrophotometry
Procedure, shortened: (§2)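 Recombinant enzyme was expressed in E. coli BL21(DE3) from pET-26b and purified from the periplasm to >99%, with concentration taken from A280. Hydrolysis was followed spectrophotometrically at 25°C in 50 mM sodium cacodylate pH 7.0 with 100 μM ZnCl2 and 0.1 mg/ml BSA. Km and kcat came from initial velocity versus substrate concentration. Some Km values were taken as competitive Ki against nitrocefin reporter.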

[2] = test system: CO[C@@]1(NC(=O)Cc2cccs2)C(=O)N2C(C(=O)O)=C(COC(N)=O)CS[C@@H]21; test: as §1; procedure, shortened: as §2
[3] = test system: O=C(Cc1cccs1)N[C@@H]1C(=O)N2C(C(=O)O)=C(/C=C/c3ccc([N+](=O)[O-])cc3[N+](=O)[O-])CS[C@H]12; test: as §1; procedure, shortened: as §2
[4] = test system: CC(=O)OCC1=C(C(=O)O)N2C(=O)[C@@H](NC(=O)Cc3cccs3)[C@H]2SC1; test: as §1; procedure, shortened: as §2
[5] = test system: CO/N=C(\C(=O)N[C@@H]1C(=O)N2C(C(=O)O)=C(COC(N)=O)CS[C@H]12)c1ccco1; test: as §1; procedure, shortened: as §2
[6] = test system: C[C@]1(Cn2ccnn2)[C@H](C(=O)O)N2C(=O)C[C@H]2S1(=O)=O; test: as §1; procedure, shortened: as §2
[7] = test system: CCN1CCN(C(=O)N[C@@H](C(=O)N[C@@H]2C(=O)N3[C@@H]2SC(C)(C)[C@@H]3C(=O)O)c2ccccc2)C(=O)C1=O; test: as §1; procedure, shortened: as §2
[8] = test system: CC1(C)S[C@@H]2[C@H](NC(=O)Cc3ccccc3)C(=O)N2[C@H]1C(=O)O; test: as §1; procedure, shortened: as §2
[9] = test system: CO/N=C(\C(=O)N[C@@H]1C(=O)N2C(C(=O)[O-])=C(C[N+]3(C)CCCC3)CS[C@H]12)c1csc(N)n1; test: as §1; procedure, shortened: as §2
[10] = test system: CC(C)(O/N=C(\C(=O)N[C@@H]1C(=O)N2C(C(=O)[O-])=C(C[n+]3ccccc3)CS[C@H]12)c1csc(N)n1)C(=O)O; test: as §1; procedure, shortened: as §2
[11] = test system: CO/N=C(\C(=O)N[C@@H]1C(=O)N2C(C(=O)O)=C(COC(C)=O)CS[C@H]12)c1csc(N)n1; test: as §1; procedure, shortened: as §2
[12] = test system: C[C@@H](O)[C@H]1C(=O)N2C(C(=O)O)=C(S[C@@H]3CN[C@H](C(=O)N(C)C)C3)[C@H](C)[C@H]12; test: as §1; procedure, shortened: as §2
[13] = test system: O=C(O)[C@H]1/C(=C/CO)O[C@@H]2CC(=O)N21; test: as §1; procedure, shortened: as §2
[14] = test system: CC1(C)[C@H](C(=O)O)N2C(=O)C[C@H]2S1(=O)=O; test: as §1; procedure, shortened: as §2
[15] = test system: CC1(C)S[C@@H]2[C@H](NC(=O)C(C(=O)O)c3ccccc3)C(=O)N2[C@H]1C(=O)O; test: as §1; procedure, shortened: as §2
[16] = test system: O=C(Cc1cccs1)N[C@@H]1C(=O)N2C(C(=O)[O-])=C(C[n+]3ccccc3)CS[C@H]12; test: as §1; procedure, shortened: as §2
[17] = test system: CC1(C)S[C@@H]2[C@H](NC(=O)[C@H](N)c3ccccc3)C(=O)N2[C@H]1C(=O)O; test: as §1; procedure, shortened: as §2
[18] = test system: CC1(C)S[C@@H]2[C@H](NC(=O)[C@H](NC(=O)N3CCNC3=O)c3ccccc3)C(=O)N2[C@H]1C(=O)O; test: as §1; procedure, shortened: as §2
[19] = test system: Cc1onc(-c2ccccc2Cl)c1C(=O)N[C@@H]1C(=O)N2[C@@H]1SC(C)(C)[C@@H]2C(=O)O; test: as §1; procedure, shortened: as §2
[20] = test system: C[C@@H](O)[C@H]1C(=O)N2C(C(=O)O)=C(S[C@@H]3CN[C@H](C(=O)Nc4cccc(C(=O)O)c4)C3)[C@H](C)[C@H]12; test: as §1; procedure, shortened: as §2
[21] = test system: CO[C@@]1(NC(=O)C(C(=O)O)c2ccc(O)cc2)C(=O)N2C(C(=O)O)=C(CSc3nnnn3C)CO[C@@H]21; test: as §1; procedure, shortened: as §2
[22] = test system: C[C@@H](O)[C@H]1C(=O)N2C(C(=O)O)=C(SCCNC=N)C[C@H]12; test: (§3) Activity of Pseudomonas aeruginosa beta-lactamase VIM-7 by spectrophotometry; procedure, shortened: as §2
[23] = test system: CO[C@@]1(NC(=O)Cc2cccs2)C(=O)N2C(C(=O)O)=C(COC(N)=O)CS[C@@H]21; test: as §3; procedure, shortened: as §2
[24] = test system: O=C(Cc1cccs1)N[C@@H]1C(=O)N2C(C(=O)O)=C(/C=C/c3ccc([N+](=O)[O-])cc3[N+](=O)[O-])CS[C@H]12; test: as §3; procedure, shortened: as §2
[25] = test system: CC(=O)OCC1=C(C(=O)O)N2C(=O)[C@@H](NC(=O)Cc3cccs3)[C@H]2SC1; test: as §3; procedure, shortened: as §2
[26] = test system: CO/N=C(\C(=O)N[C@@H]1C(=O)N2C(C(=O)O)=C(COC(N)=O)CS[C@H]12)c1ccco1; test: as §3; procedure, shortened: as §2
[27] = test system: C[C@]1(Cn2ccnn2)[C@H](C(=O)O)N2C(=O)C[C@H]2S1(=O)=O; test: as §3; procedure, shortened: as §2
[28] = test system: CCN1CCN(C(=O)N[C@@H](C(=O)N[C@@H]2C(=O)N3[C@@H]2SC(C)(C)[C@@H]3C(=O)O)c2ccccc2)C(=O)C1=O; test: as §3; procedure, shortened: as §2
[29] = test system: CC1(C)S[C@@H]2[C@H](NC(=O)Cc3ccccc3)C(=O)N2[C@H]1C(=O)O; test: as §3; procedure, shortened: as §2
[30] = test system: CO/N=C(\C(=O)N[C@@H]1C(=O)N2C(C(=O)[O-])=C(C[N+]3(C)CCCC3)CS[C@H]12)c1csc(N)n1; test: as §3; procedure, shortened: as §2
[31] = test system: CC(C)(O/N=C(\C(=O)N[C@@H]1C(=O)N2C(C(=O)[O-])=C(C[n+]3ccccc3)CS[C@H]12)c1csc(N)n1)C(=O)O; test: as §3; procedure, shortened: as §2
[32] = test system: CO/N=C(\C(=O)N[C@@H]1C(=O)N2C(C(=O)O)=C(COC(C)=O)CS[C@H]12)c1csc(N)n1; test: as §3; procedure, shortened: as §2
[33] = test system: C[C@@H](O)[C@H]1C(=O)N2C(C(=O)O)=C(S[C@@H]3CN[C@H](C(=O)N(C)C)C3)[C@H](C)[C@H]12; test: as §3; procedure, shortened: as §2
[34] = test system: O=C(O)[C@H]1/C(=C/CO)O[C@@H]2CC(=O)N21; test: as §3; procedure, shortened: as §2
[35] = test system: CC1(C)[C@H](C(=O)O)N2C(=O)C[C@H]2S1(=O)=O; test: as §3; procedure, shortened: as §2
[36] = test system: CC1(C)S[C@@H]2[C@H](NC(=O)C(C(=O)O)c3ccccc3)C(=O)N2[C@H]1C(=O)O; test: as §3; procedure, shortened: as §2
[37] = test system: O=C(Cc1cccs1)N[C@@H]1C(=O)N2C(C(=O)[O-])=C(C[n+]3ccccc3)CS[C@H]12; test: as §3; procedure, shortened: as §2
[38] = test system: CC1(C)S[C@@H]2[C@H](NC(=O)[C@H](N)c3ccccc3)C(=O)N2[C@H]1C(=O)O; test: as §3; procedure, shortened: as §2
[39] = test system: CC1(C)S[C@@H]2[C@H](NC(=O)[C@H](NC(=O)N3CCNC3=O)c3ccccc3)C(=O)N2[C@H]1C(=O)O; test: as §3; procedure, shortened: as §2
[40] = test system: C[C@H]1[C@H](NC(=O)/C(=N\OC(C)(C)C(=O)O)c2csc(N)n2)C(=O)N1S(=O)(=O)O; test: as §3; procedure, shortened: as §2
[41] = test system: Cc1onc(-c2ccccc2Cl)c1C(=O)N[C@@H]1C(=O)N2[C@@H]1SC(C)(C)[C@@H]2C(=O)O; test: as §3; procedure, shortened: as §2
[42] = test system: C[C@@H](O)[C@H]1C(=O)N2C(C(=O)O)=C(S[C@@H]3CN[C@H](C(=O)Nc4cccc(C(=O)O)c4)C3)[C@H](C)[C@H]12; test: as §3; procedure, shortened: as §2
[43] = test system: CO[C@@]1(NC(=O)C(C(=O)O)c2ccc(O)cc2)C(=O)N2C(C(=O)O)=C(CSc3nnnn3C)CO[C@@H]21; test: as §3; procedure, shortened: as §2

Chain of Metallo-b-lactamase (Pseudomonas aeruginosa), Q840P9 (Q840P9 whole entry): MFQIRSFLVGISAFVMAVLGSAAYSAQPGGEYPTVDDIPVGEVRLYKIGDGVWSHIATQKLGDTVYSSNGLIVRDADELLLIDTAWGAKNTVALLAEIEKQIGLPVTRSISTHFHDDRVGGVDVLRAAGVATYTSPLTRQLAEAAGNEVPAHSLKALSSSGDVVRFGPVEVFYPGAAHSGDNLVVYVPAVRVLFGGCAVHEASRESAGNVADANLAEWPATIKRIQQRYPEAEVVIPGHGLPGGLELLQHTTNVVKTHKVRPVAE

## Metallo-b-lactamase (Pseudomonas aeruginosa), Q840P9
[1]
  kcat/Km: 3.7e+06 M⁻¹ s⁻¹
[2]
  kcat/Km: 150000 M⁻¹ s⁻¹
[3]
  kcat/Km: 2.6e+07 M⁻¹ s⁻¹
[4]
  kcat/Km: 4e+06 M⁻¹ s⁻¹
[5]
  kcat/Km: 550000 M⁻¹ s⁻¹
[6]
  kcat/Km: 19000 M⁻¹ s⁻¹
[7]
  kcat/Km: 5.4e+06 M⁻¹ s⁻¹
[8]
  kcat/Km: 2.5e+07 M⁻¹ s⁻¹
[9]
  kcat/Km: 9100 M⁻¹ s⁻¹
[10]
  kcat/Km: 12000 M⁻¹ s⁻¹
[11]
  kcat/Km: 2.6e+06 M⁻¹ s⁻¹
[12]
  kcat/Km: 1.1e+06 M⁻¹ s⁻¹
[13]
  kcat/Km: 2500 M⁻¹ s⁻¹
[14]
  kcat/Km: 150000 M⁻¹ s⁻¹
[15]
  kcat/Km: 1.4e+07 M⁻¹ s⁻¹
[16]
  kcat/Km: 720000 M⁻¹ s⁻¹
[17]
  kcat/Km: 1.3e+07 M⁻¹ s⁻¹
[18]
  kcat/Km: 1.2e+06 M⁻¹ s⁻¹
[19]
  kcat/Km: 2.9e+06 M⁻¹ s⁻¹
[20]
  kcat/Km: 290000 M⁻¹ s⁻¹
[21]
  kcat/Km: 3.1e+06 M⁻¹ s⁻¹
[22]
  Km: 27 µM
  kcat: 100 s⁻¹
[23]
  Km: 68 µM
  kcat: 10 s⁻¹
[24]
  Km: 58 µM
  kcat: 1500 s⁻¹
[25]
  Km: 45 µM
  kcat: 180 s⁻¹
[26]
  Km: 29 µM
  kcat: 16 s⁻¹
[27]
  Km: 3500 µM
  kcat: 68 s⁻¹
[28]
  Km: 26 µM
  kcat: 140 s⁻¹
[29]
  Km: 17 µM
  kcat: 430 s⁻¹
[30]
  Km: 580 µM
  kcat: 5.3 s⁻¹
[31]
  Km: 120 µM
  kcat: 1.4 s⁻¹
[32]
  Km: 22 µM
  kcat: 56 s⁻¹
[33]
  Km: 38 µM
  kcat: 42 s⁻¹
[34]
  Km: 940 µM
  kcat: 2.3 s⁻¹
[35]
  Km: 740 µM
  kcat: 110 s⁻¹
[36]
  Km: 84 µM
  kcat: 1200 s⁻¹
[37]
  Km: 250 µM
  kcat: 180 s⁻¹
[38]
  Km: 15 µM
  kcat: 190 s⁻¹
[39]
  Km: 66 µM
  kcat: 78 s⁻¹
[40]
  Km: 2700 µM
[41]
  Km: 860 µM
  kcat: 2500 s⁻¹
[42]
  Km: 28 µM
  kcat: 8 s⁻¹
[43]
  Km: 75 µM
  kcat: 230 s⁻¹
